Data: ChEMBL document CHEMBL1150958, “Growth-inhibitory activities of benzofuran and chromene derivatives toward Tenebrio molitor” (1998)

Legend:
Tenebrio molitor [1] = test: Growth inhibition of last instar larvae of Tenebrio molitor assessed as duration of pupal stage at 120 ug/larvae, applied topically measured every 24 hrs for 30 days; format: functional
Outline: (§1)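 Last-instar T. molitor larvae (113–160 mg, from a stock culture kept on wheat bran) were dosed once, topically on the ventral abdominal segments by microsyringe, with 2 µL acetone solution (120 µg compound per larva). Solvent-only controls were included. Larvae were unfed. Pupation and pupal-stage length were scored every 24 h to day 30. n = 60, mean (SE). Pupation was analysed by χ² test and pupal duration by Dunnett test.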

Tenebrio molitor [2] = test: Growth inhibition of last instar larvae of Tenebrio molitor assessed as successful pupation at 120 ug/larvae, applied topically measured every 24 hrs for 30 days; format: functional; design: scale not given: the % may be the effect or the level left; outline: as §1

Row | Compound | Activity (Tenebrio molitor [1]) | Activity (Tenebrio molitor [2])
1 | O=C(O)/C=C/c1ccccc1 [CINNAMIC ACID] | 8.7 days | 92%
2 | O=C(O)/C=C/c1ccc(O)cc1 [COUMARIC ACID] | 10 days | 87%
3 | CC(=O)c1ccc2c(c1)C(=O)CC(C)(C)O2 | 12.1 days | 87%
4 | CC(C)CCc1cc(CCC(=O)O)ccc1O | 10.2 days | 50%
5 | CC(=O)c1cc2c(cc1O)OC(C)(C)C=C2 [DEMETHYLENCECALIN] | 11.5 days | 66.6%
6 | CC(=O)c1ccc(O)c(C(=O)C=C(C)C)c1 | 11.4 days | 75%
7 | C=C(C)c1cc2cc(C(C)=O)c(O)cc2o1 [EUPARIN] | 10.5 days | 83%
8 | C=C(CO)[C@@H]1Cc2cc(C(C)=O)c(O)cc2O1 | 11.6 days | 73%
9 | C=C(COC(C)=O)[C@@H]1Cc2cc(C(C)=O)c(O)cc2O1 | 11.2 days | 73.3%
10 | CC(C)=CCc1cc(/C=C/C(=O)O)ccc1O [DRUPANIN] | 13 days | 63%
11 | C=C(COC(C)=O)[C@@H]1Cc2cc(C(C)=O)ccc2O1 | 9.8 days | 75%
12 | C=C(COC(=O)/C=C/c1ccc(O)cc1)[C@@H]1Cc2cc(C(C)=O)ccc2O1 | 10.5 days | 26%
13 | COC(=O)/C=C/c1ccc2c(c1)CCC(C)(C)O2 | 7 days | 87%
14 | C=C(CO)[C@@H]1Cc2cc(C(C)=O)ccc2O1 [BITALIN A] | 8.6 days | 75%
